Converted amounts (≈) assume the structure as drawn.
Legend:
Type in all cases: functional
[1] = test system: Shigella flexneri; assay: Antibacterial activity against Shigella flexneri ATCC 15391 after 24 hrs by two-fold serial dilution method; settings: ATCC 15391, 24 h
Outline: (§1)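 Two-fold serial broth dilution in sterile nutrient broth at 500, 250, 125, 62.5, 31.25, 15.63, 7.82 and 3.91 µg/ml, with dimethylformamide ≤2.5%. Organisms were pre-grown 24 h in broth, and 0.1 ml inoculum was added per 5 ml tube. Tubes were incubated at 37°C, 24 h for bacteria and 48 h for fungi. MIC was taken as the lowest concentration giving no turbidity.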

[2] = test system: NCI-H23; assay: Cytotoxicity against human NCI-H23 cells assessed as growth inhibition at 10 uM; settings: read-out: GI
Outline: (§2)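 Single-dose screen on human tumour cell lines. Growth of treated cells is expressed as percent of untreated growth, plotted as a mean graph, and reported as percent growth inhibition.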

[3] = test system: Shigella flexneri; assay: Antibacterial activity against Shigella flexneri ATCC 15391 after 24 hrs by two-fold serial dilution method relative to ofloxacin
[4] = test system: Staphylococcus aureus; assay: Antibacterial activity against Staphylococcus aureus ATCC 6538P assessed as diameter of inhibition zone at 1 mg/ml after 24 hrs by cup diffusion method (reference value: 15 mm); settings: read-out: DIZ
[5] = test system: HCC 2998; assay: Cytotoxicity against human HCC2998 cells assessed as growth inhibition at 10 uM; settings: read-out: GI
[6] = test system: Candida albicans; assay: Antifungal activity against Candida albicans ATCC 2091 assessed as diameter of inhibition zone at 1 mg/ml after 48 hrs by cup diffusion method (reference value: 22 mm); settings: ATCC 2091, 48 h, read-out: DIZ
[7] = test system: NCI/ADR-RES; assay: Cytotoxicity against human NCI/ADR-RES cells assessed as growth inhibition at 10 uM; settings: read-out: GI; outline: as §2
[8] = test system: Pseudomonas aeruginosa; assay: Antibacterial activity against Pseudomonas aeruginosa ATCC 9027 assessed as diameter of inhibition zone at 1 mg/ml after 24 hrs by cup diffusion method (reference value: 16 mm); settings: ATCC 9027, 24 h, read-out: DIZ
[9] = test system: Shigella flexneri; assay: Antibacterial activity against Shigella flexneri ATCC 15391 assessed as diameter of inhibition zone at 1 mg/ml after 24 hrs by cup diffusion method (reference value: 17 mm); settings: ATCC 15391, 24 h, read-out: DIZ
[10] = test system: OVCAR-8; assay: Cytotoxicity against human OVCAR8 cells assessed as growth inhibition at 10 uM; settings: read-out: GI; outline: as §2
[11] = test system: UACC-257; assay: Cytotoxicity against human UACC257 cells assessed as growth inhibition at 10 uM; settings: read-out: GI
Outline: (§3)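 Single-dose screen in a sixty-cell human tumour line panel; percent growth of treated cells relative to untreated was read and reported as percentage growth inhibition, shown as a mean graph. Compounds meeting the threshold inhibition criteria went on to five-dose testing.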

[12] = test system: Malme-3M; assay: Cytotoxicity against human MALME-3M cells assessed as growth inhibition at 10 uM; settings: read-out: GI
[13] = test system: SNB-75; assay: Cytotoxicity against human SNB75 cells assessed as growth inhibition at 10 uM; settings: read-out: GI; outline: as §2
[14] = test system: BT-549; assay: Cytotoxicity against human BT549 cells assessed as growth inhibition at 10 uM; settings: read-out: GI
[15] = test system: A498; assay: Cytotoxicity against human A498 cells assessed as growth inhibition at 10 uM; settings: read-out: GI
[16] = test system: MCF7; assay: Cytotoxicity against human MCF7 cells assessed as growth inhibition at 10 uM; settings: read-out: GI; outline: as §2
[17] = test system: SF-295; assay: Cytotoxicity against human SF295 cells assessed as growth inhibition at 10 uM; settings: read-out: GI; outline: as §2
[18] = test system: IGROV-1; assay: Cytotoxicity against human IGROV1 cells assessed as growth inhibition at 10 uM; settings: read-out: GI
[19] = test system: PC-3; assay: Cytotoxicity against human PC3 cells assessed as growth inhibition at 10 uM; settings: read-out: GI; outline: as §2
[20] = test system: HOP-62; assay: Cytotoxicity against human HOP62 cells assessed as growth inhibition at 10 uM; settings: read-out: GI
[21] = test system: UACC-62; assay: Cytotoxicity against human UACC62 cells assessed as growth inhibition at 10 uM; settings: read-out: GI; outline: as §3
[22] = Cytotoxicity against human EKVX cells assessed as growth inhibition at 10 uM; settings: read-out: GI
[23] = test system: SR; assay: Cytotoxicity against human SR cells assessed as growth inhibition at 10 uM; settings: read-out: GI; outline: as §2
[24] = test system: SK-MEL-2; assay: Cytotoxicity against human SK-MEL-2 cells assessed as growth inhibition at 10 uM; settings: read-out: GI; outline: as §2
[25] = test system: HOP-92; assay: Cytotoxicity against human HOP92 cells assessed as growth inhibition at 10 uM; settings: read-out: GI
[26] = test system: TK-10; assay: Cytotoxicity against human TK10 cells assessed as growth inhibition at 10 uM; settings: read-out: GI; outline: as §3
[27] = test system: NCI-H522; assay: Cytotoxicity against human NCI-H522 cells assessed as growth inhibition at 10 uM; settings: read-out: GI; outline: as §2
[28] = test system: Hs-578T; assay: Cytotoxicity against human Hs578T cells assessed as growth inhibition at 10 uM; settings: read-out: GI
[29] = test system: Pseudomonas aeruginosa; assay: Antibacterial activity against Pseudomonas aeruginosa ATCC 9027 after 24 hrs by two-fold serial dilution method; settings: ATCC 9027, 24 h; outline: as §1
[30] = test system: T47D; assay: Cytotoxicity against human T47D cells assessed as growth inhibition at 10 uM; settings: read-out: GI; outline: as §2
[31] = test system: Pseudomonas aeruginosa; assay: Antibacterial activity against Pseudomonas aeruginosa ATCC 9027 after 24 hrs by two-fold serial dilution method relative to ofloxacin
[32] = test system: Candida albicans; assay: Antifungal activity against Candida albicans ATCC 2091 after 48 hrs by two-fold serial dilution method relative to clotrimazole
[33] = test system: Staphylococcus aureus; assay: Antibacterial activity against Staphylococcus aureus ATCC 6538P after 24 hrs by two-fold serial dilution method; outline: as §1
[34] = test system: Candida albicans; assay: Antifungal activity against Candida albicans ATCC 2091 after 48 hrs by two-fold serial dilution method; settings: ATCC 2091, 48 h; outline: as §1
[35] = test system: M14; assay: Cytotoxicity against human M14 cells assessed as growth inhibition at 10 uM; settings: read-out: GI
[36] = test system: UO-31; assay: Cytotoxicity against human UO31 cells assessed as growth inhibition at 10 uM; settings: read-out: GI; outline: as §3

SMILES | MIC [1] [µg/mL] | Activity [3] [%] | zone of inhibition at 1000 µg/mL [4] [mm] | zone of inhibition at 1000 µg/mL [6] [mm] | inhibition of growth at 10 µM [7] [%] | zone of inhibition at 1000 µg/mL [8] [mm] | zone of inhibition at 1000 µg/mL [9] [mm] | inhibition of growth at 10 µM [10] [%] | MIC [29] [µg/mL] | further results
Cn1c(NN)nc(-c2ccco2)c(C#N)c1=O | 125 (≈ 541 µM) | 60 | 15 | 22 | 55.9 | 16 | 20 |  |  | inhibition of growth at 10 µM [2]: 54.7%; inhibition of growth at 10 µM [5]: 84.4%
Cn1c(N2CCOCC2)nc(-c2ccco2)c(C#N)c1=O |  |  | 15 | 22 |  | 17 | 17 | 47.1 |  | inhibition of growth at 10 µM [11]: 69.8%
N#Cc1c(Cl)nc(SCC2CO2)nc1-c1ccccc1 (stereo not given) | 125 (≈ 411 µM) |  | 15 | 22 |  | 16 | 22 | 48.4 |  | inhibition of growth at 10 µM [11]: 60.1%
N#Cc1c(-c2ccco2)[nH]c(=S)[nH]c1=O | 125 (≈ 570 µM) | 60 | 15 | 22 | 74.2 | 16 | 21 |  |  | inhibition of growth at 10 µM [2]: 78.6%; inhibition of growth at 10 µM [12]: 55.6%; inhibition of growth at 10 µM [13]: 42.8%
N#Cc1c(N2CCOCC2)nc(=S)[nH]c1-c1ccccc1 |  |  | 15 | 22 |  | 18 | 17 |  | 125 (≈ 419 µM) | inhibition of growth at 10 µM [14]: 42.3%; inhibition of growth at 10 µM [15]: 86.3%; inhibition of growth at 10 µM [16]: 43.4%; inhibition of growth at 10 µM [17]: 45.5%; inhibition of growth at 10 µM [18]: 70.9%; inhibition of growth at 10 µM [19]: 53%; inhibition of growth at 10 µM [20]: 48.7%; inhibition of growth at 10 µM [21]: 56.4%; inhibition of growth at 10 µM [22]: 43.2%; inhibition of growth at 10 µM [23]: 46.9%; inhibition of growth at 10 µM [24]: 58.2%; inhibition of growth at 10 µM [12]: 104%; inhibition of growth at 10 µM [13]: 84.9%; inhibition of growth at 10 µM [25]: 107%; inhibition of growth at 10 µM [26]: 42.4%; inhibition of growth at 10 µM [27]: 40.4%; inhibition of growth at 10 µM [28]: 73.2%; inhibition of growth at 10 µM [30]: 62.7%
N#Cc1c(N2CCCCC2)nc(=S)[nH]c1-c1ccccc1 | 125 (≈ 422 µM) | 60 | 15 | 22 | 75.8 | 16 | 20 |  |  | inhibition of growth at 10 µM [2]: 81.2%; inhibition of growth at 10 µM [23]: 44.6%; inhibition of growth at 10 µM [12]: 48.7%; inhibition of growth at 10 µM [25]: 44.5%; Activity [31]: 60%
CCN(CC)CCSc1nc(-c2ccccc2)c(C#N)c(=O)[nH]1 | 125 (≈ 381 µM) | 60 | 18 | 25 | 42 | 18 | 21 |  | 125 (≈ 381 µM) | inhibition of growth at 10 µM [5]: 107%; Activity [32]: 62%; MIC [33]: 3.91 µg/mL (≈ 11.9 µM); Activity [31]: 50%; MIC [34]: 125 µg/mL (≈ 381 µM)
N#Cc1c(-c2ccccc2)nc(SCC(=O)Nc2ccc(Cl)cc2)[nH]c1=O |  |  | 20 | 30 |  | 22 | 17 |  | 125 (≈ 315 µM) | inhibition of growth at 10 µM [5]: 84.4%; Activity [32]: 75%; MIC [33]: 3.91 µg/mL (≈ 9.85 µM); inhibition of growth at 10 µM [35]: 45%; MIC [34]: 125 µg/mL (≈ 315 µM)
Cn1c(N2CCCCC2)nc(-c2ccccc2)c(C#N)c1=O | 125 (≈ 425 µM) |  | 15 | 22 |  | 17 | 24 | 42.4 |  | inhibition of growth at 10 µM [24]: 69.8%; inhibition of growth at 10 µM [11]: 71.9%
Cn1c(N2CCCCC2)nc(-c2ccco2)c(C#N)c1=O |  |  | 15 | 22 |  | 16 | 19 |  |  | inhibition of growth at 10 µM [24]: 70.7%
Cn1c(N2CCN(Cc3ccccc3)CC2)nc(-c2ccccc2)c(C#N)c1=O |  |  | 17 | 22 |  | 18 | 17 | 54.6 | 125 (≈ 324 µM) | inhibition of growth at 10 µM [36]: 49.1%

Source: ChEMBL document CHEMBL2413060, “Synthesis, biological evaluation and molecular docking studies of some pyrimidine derivatives” (2013)
